The source made the active and inactive calls. No cut-off for these calls is given here.

A word on the IC50: it is the concentration at which inhibition is half-maximal.

The test system of one test is PC-3. The test can be described thus: Cytotoxicity against human PC3 cells assessed as growth inhibition. The test is classed as functional, cell-based.
The test system of a further test is HeLa. As to the kind of experiment: Cytotoxicity against human HeLa cells assessed as growth inhibition. Type of test: functional, cell-based.
The next test concerns AGS. The test can be described thus: Cytotoxicity against human AGS cells assessed as growth inhibition. Type of test: functional, cell-based.
Another test relates to A549. As to the kind of experiment: Cytotoxicity against human A549 cells assessed as growth inhibition. Type of test: functional, cell-based.
For a further test, the system named is SAS. As to the kind of experiment: Cytotoxicity against human SAS cells assessed as growth inhibition. The test is classed as functional, cell-based.
Test [1] is described as follows: Cytotoxicity against human BT-483 cells assessed as growth inhibition. The test is classed as functional, cell-based.
A short description of test [2]: Cytotoxicity against human CE81T cells assessed as growth inhibition. The test is classed as functional, cell-based.
Another test has as its system SK-HEP1. As to the kind of experiment: Cytotoxicity against human SKHEP1 cells assessed as growth inhibition. Type of test: functional, cell-based.
Test [3] relates to BT-483. As to the kind of experiment: Induction of DNA damage in human BT-483 cells assessed as gamma H2AX phosphorylation at Ser139 at 1 uM after 24 hrs by Western blot analysis. The test is classed as functional, cell-based. A digest of the protocol: (§1)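 BT483 cells treated 24 h with vehicle (1% DMSO) or compound at various concentrations, PBS-washed and lysed. 50 μg protein run on 15% SDS-PAGE, transferred to PVDF, blocked overnight at 4 °C in 5% nonfat milk. Probed 2 h at room temperature with monoclonal anti-Caspase-3, anti-PARP, anti-phospho-γ-H2AX or anti-β-actin, then secondary IgG (1:5000). ECL detection. Irinotecan served as positive control.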
A general note: Immunoblotting shows a protein as a band on a membrane.

The test system of test [4] is BT-483. The test can be described thus: Induction of apoptosis in human BT-483 cells assessed as PARP cleavage at 1 uM after 24 hrs by Western blot analysis. The test is classed as functional, cell-based. The essentials:
as §1

In test [5] the test system is BT-483. As to the kind of experiment: Antitumor activity against human BT-483 cells xenografted in nude mouse assessed as decrease in tumor growth at 20 mg/kg/day, ip for 2 weeks measured every 3 days by caliper analysis. Type of test: functional, organism-based. A digest of the protocol:
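Nude mice (male, 6–8 weeks, 20–25 g, SPF) inoculated s.c. in left flank with 1×10^6 BT483 cells in 50% matrigel. Treatment began at tumor volume ~20 mm³: i.p. daily for 2 weeks versus DMSO vehicle (n = 5 vehicle, n = 6 treated). Caliper measurement every 3 days from first dose; volume = width × length × height. Mean ± SEM.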
A general note: Xenograft models place foreign cells or tissue in a host animal.

For test [6], the target named is T1, Tubulin alpha (Homo sapiens) (UniProt P0DPH7+P68366+Q71U36+P68363+Q9BQE3+Q6PEY2+A6NHL2+Q9NY65). As to the kind of experiment: Binding affinity to Tubulin alpha/beta in human BT-483 cells assessed as microtubule depolymerization at 1 uM after 6 hrs by immunofluorescence analysis. The test is classed as cell-based. A digest of the protocol:
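BT483 cells held at 4 °C for 4 h to depolymerize microtubules, then incubated at 37 °C for 6 h in medium with DMSO or 1 μM compound. Cells fixed, immunostained with anti-tubulin antibody to view microtubule distribution; nuclei counterstained with DAPI.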

Test [7] in a line: Cell cycle arrest in human BT-483 cells assessed as accumulation of cells at subG1 phase at 0.2 uM after 24 hrs by flow cytometric analysis. Type of test: functional, cell-based. The essentials: (§2)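 BT-483 cells exposed to DMSO or 0.2 μM compound for 12 and 24 h, harvested, PBS-rinsed, fixed in 80% ethanol and stored at -20 °C. DNA-fluorescence flow cytometry used for cell cycle distribution, including G2/M and sub-G1 fractions.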
A general note: In flow cytometry, cells or beads pass a laser one at a time.

Test [8] can be described thus: Cell cycle arrest in human BT-483 cells assessed as accumulation of cells at G2/M phase at 0.2 uM after 12 hrs by flow cytometric analysis. Type of test: functional, cell-based. The essentials: as §2
The test system of test [9] is BT-483. As to the kind of experiment: Induction of apoptosis in human BT-483 cells assessed as increase in caspase 3 activity at 1 uM after 24 hrs by Western blot analysis. The test is classed as functional, cell-based. A digest of the protocol:
as §1

Test [10] concerns BT-483. The test can be described thus: Induction of DNA damage in human BT-483 cells assessed as gamma H2AX phosphorylation at Ser139 at 1 to 10 uM after 24 hrs by Western blot analysis. The test is classed as functional, cell-based. The essentials:
as §1

In test [11] the target is T1, Tubulin alpha (Homo sapiens). The test can be described thus: Binding affinity to Tubulin alpha/beta in human BT-483 cells assessed as microtubule depolymerization at 3.6 uM after 6 hrs by immunofluorescence analysis. The test is classed as cell-based.

On to `COc1cc(C#C/C=C\C#Cc2ccccc2SC)cc(OC)c1OC`, for which the IC50 is 17.4 µM in the test on PC-3; 15.9 µM with HeLa; 9.53 µM in the test with AGS; 11.7 µM in the test with A549; 12.8 µM with SAS; 15.2 µM in [1]. Also, the values for the IC50 (in test [2]; in the test with SK-HEP1) were 13.9 µM and 13.3 µM, respectively.

In the case of `COc1cc(C#C/C=C\C#Cc2ccccc2N)cc(OC)c1OC`, the IC50 in the test on PC-3 came out at 0.73 µM; in the test on HeLa it was 0.64 µM; in the test with AGS it was 0.98 µM; in the test on A549, 0.57 µM; with SAS it was 4.53 µM; in test [1], 1.98 µM. Besides, the results for the IC50 (in [2]; in the test with SK-HEP1) were 8.98 µM and 0.2 µM, respectively.

On to `COc1cc(C#C/C=C\C#Cc2ccccc2C#N)cc(OC)c1OC`, for which the IC50 with PC-3 is 8.68 µM; with HeLa, 1.07 µM; with AGS, 4.56 µM; with A549, 0.79 µM; with SAS, 10.6 µM; in [1] it was 10.5 µM. Moreover, the values for the IC50 (in [2]; in the test on SK-HEP1) were 6.39 µM and 1.2 µM, respectively.

With `COc1ccccc1C#C/C=C\C#Cc1cc(OC)c(OC)c(OC)c1`, the IC50 with PC-3 stood at 0.62 µM; with HeLa, 0.57 µM; with AGS, 0.78 µM; in the test on A549, 0.52 µM; with SAS, 9.88 µM; in test [1], 1.23 µM. Also, the IC50 in [2] came out at 6.95 µM; in the test on SK-HEP1 it was 0.34 µM.

In the case of `COc1cc2c(c(OC)c1OC)-c1ccc(OC)c(=O)cc1[C@@H](NC(C)=O)CC2` [COLCHICINE], the half-maximal inhibitory concentration (IC50) amounted to 0.06 µM with PC-3; 0.66 µM in the test with HeLa; 0.05 µM with AGS; 0.07 µM in the test on A549; 3.5 µM in the test with SAS; 1.45 µM in test [1]. Also, the figures for the IC50 (in test [2]; in the test with SK-HEP1) were 1.78 µM and 0.78 µM, respectively.

Take `COc1ccc(C#C/C=C\C#Cc2cc(OC)c(OC)c(OC)c2)c(OC)c1`: the half-inhibitory concentration (IC50) turned out to be 22.9 µM in the test with PC-3, 12.8 µM in the test on HeLa, 17.4 µM in test [2] and 14.4 µM in the test on SK-HEP1.

Regarding `COc1ccc(C#C/C=C\C#Cc2cc(OC)c(OC)c(OC)c2)c([N+](=O)[O-])c1`, the IC50 in the test on PC-3 turned out to be 3.79 µM; in the test with HeLa, 2.26 µM; in the test with AGS, 2.78 µM; in the test on A549 it was 5.95 µM; in the test on SAS it was 0.65 µM; in test [1] it was 4.53 µM. Also, the IC50 was 6.32 µM in test [2] and 4.28 µM with SK-HEP1.

`COc1cc(C#C/C=C\C#Cc2cc(C(F)(F)F)ccc2N)cc(OC)c1OC`: the 50% inhibitory concentration (IC50) in the test with HeLa came to 24.8 µM; in the test on A549 it was 12.4 µM; in the test on SAS it was 15.8 µM; in [1] it was 21.2 µM; in [2], 21 µM; in the test on SK-HEP1, 28.3 µM.

`CCc1c2c(nc3ccc(OC(=O)N4CCC(N5CCCCC5)CC4)cc13)-c1cc3c(c(=O)n1C2)COC(=O)[C@]3(O)CC`: in the test with BT-483 [3], the outcome was Active.

For `COc1cc(C#C/C=C\C#Cc2ccccn2)cc(OC)c1OC`, the IC50 in the test on PC-3 turned out to be 0.51 µM; in the test on HeLa it was 0.39 µM; with AGS, 0.13 µM; in the test with A549, 3.99 µM; in the test on SAS, 1.16 µM; in test [1], 0.86 µM. Also, the concentration for half-maximal inhibition (IC50) in [2] is 6.87 µM; in the test on SK-HEP1, 0.43 µM. The result (in the test on BT-483 [4]; with BT-483 [5]; in [6]; in test [7]; in [8]; with BT-483 [9]) was Active. For the same compound, the outcome in the test on BT-483 [10] was Active.

Consider `Nc1ccccc1C#C/C=C\C#Cc1ccccc1C(F)(F)F`, for which the IC50 with PC-3 amounted to 8.26 µM; in the test with HeLa, 5.49 µM; in the test with AGS it was 8.24 µM; in the test with A549, 6.57 µM; in the test on SAS it was 5.83 µM; in test [1], 8.56 µM. The figures for the IC50 (in [2]; in the test on SK-HEP1) were 2.91 µM and 6.68 µM, respectively. The result in test [11] was Active.

Consider `COc1ccc(C#C/C=C\C#Cc2cc(OC)c(OC)c(OC)c2)c(N)c1`, for which the IC50 with PC-3 turned out to be 11.7 µM; in the test with HeLa it was 5 µM; in the test on AGS it was 5.75 µM; in the test on A549 it was 6.42 µM; with SAS, 12.3 µM; in test [1], 9.56 µM. Further, the values for the IC50 (in [2]; in the test on SK-HEP1) were 30 µM and 5.23 µM, respectively.

`COc1cc(C#C/C=C\C#Cc2ccccc2[N+](=O)[O-])cc(OC)c1OC`: the IC50 in the test with PC-3 is 4.56 µM; with HeLa, 1.89 µM; in the test on AGS it was 4.66 µM; with A549 it was 5.71 µM; with SAS, 1.37 µM; in test [1], 4.24 µM. In addition, the results for the IC50 (in test [2]; in the test with SK-HEP1) were 6.91 µM and 1.34 µM, respectively.

These data come from ChEMBL document CHEMBL2331259, “Design, synthesis, biological evaluation and molecular modeling studies of 1-aryl-6-(3,4,5-trimethoxyphenyl)-3(Z)-hexen-1,5-diynes as a new class of potent antitumor agents” (Eur J Med Chem, 2013).
